The source made the active and inactive calls. The rule behind the calls is not given here.
These molecules were tested on G-361 (assay: Induction of apoptosis in human G361 cells assessed as decrease in BCL-XL protein expression after 24 hrs by immunoblotting analysis). Settings: not given.
Type: functional, cell-based
Method in brief: (§1)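 Asynchronous G361 cells exposed 24 h; lysates made by harvesting in Laemmli sample buffer, resolved by SDS-PAGE, electroblotted to nitrocellulose, blocked, probed overnight with specific primary antibodies, then peroxidase-conjugated secondary antibodies; actin served as loading control.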

Compound	Activity
O=C(N[C@H](Cc1ccccc1)C(=O)Nc1ccc(Cl)cc1)c1cc(Cl)ccc1O	Dose-dependent effect

These molecules were tested on G-361 (assay: Induction of apoptosis in human G361 cells assessed as PARP-1 cleavage at 0.2 to 6 uM after 24 hrs by immunoblotting analysis). Settings: not given.
Type: functional, cell-based
Method in brief: as §1

Compound	Activity
O=C(N[C@H](Cc1ccccc1)C(=O)Nc1ccc(Cl)cc1)c1cc(Cl)ccc1O	Active

The molecules below were run on MCF7 (assay: Cytotoxicity against human MCF7 cells after 72 hrs by calcein-AM assay). Settings: MCF7, 72 h.
Type: functional, cell-based

Compound	IC50 [µM]
O=C(CNC(=O)c1cc(Cl)ccc1O)Nc1cccc(Cl)c1	> 10
C[C@H](NC(=O)c1cc(Cl)ccc1O)C(=O)Nc1ccc(C(F)(F)F)cc1	> 12.5
CC(C)[C@H](NC(=O)c1cc(Cl)ccc1O)C(=O)Nc1ccc(C(F)(F)F)cc1	7.3
C[C@H](NC(=O)c1cc(Cl)ccc1O)C(=O)Nc1cccc(Cl)c1	> 10
O=C(N[C@H](Cc1ccccc1)C(=O)Nc1ccc(Cl)cc1)c1cc(Cl)ccc1O	3.5
CC(C)[C@H](NC(=O)c1ccc(Cl)cc1O)C(=O)Nc1ccc(Cl)cc1	> 10
CC(C)[C@H](NC(=O)c1cc(Cl)ccc1O)C(=O)Nc1ccccc1	> 10
Cc1ccc(NC(=O)c2ccc(CN3CCN(C)CC3)cc2)cc1Nc1nccc(-c2cccnc2)n1 [IMATINIB]	> 10

These molecules were tested on G-361 (assay: Downregulation of cyclin B protein expression in human G361 cells at 0.22 to 6 uM after 24 hrs by immunoblotting analysis). Settings: not given.
Type: functional, cell-based
Method in brief: as §1

Compound	Activity
O=C(N[C@H](Cc1ccccc1)C(=O)Nc1ccc(Cl)cc1)c1cc(Cl)ccc1O	Active

The molecules below were run on G-361 (assay: Effect on CDK2 protein expression in human G361 cells at 0.22 to 6 uM after 24 hrs by immunoblotting analysis). Settings: not given.
Type: functional, cell-based
Method in brief: as §1

Compound	Activity
O=C(N[C@H](Cc1ccccc1)C(=O)Nc1ccc(Cl)cc1)c1cc(Cl)ccc1O	Active

The molecules below were run on G-361 (assay: Induction of apoptosis in human G361 cells assessed as increase in p53 mRNA level). Settings: not given.
Type: functional, cell-based

Compound	Activity
O=C(N[C@H](Cc1ccccc1)C(=O)Nc1ccc(Cl)cc1)c1cc(Cl)ccc1O	inactive

These molecules were tested on G-361 (assay: Induction of apoptosis in human G361 cells assessed as caspase-3/7 activation at 2 uM after 24 hrs by fluorescence assay relative to control). Settings: not given.
Type: functional
Method in brief: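 G361 cells seeded at 20,000 per well overnight, then exposed 24 h to compound at 2 µM final. 3x caspase-3/7 buffer (HEPES pH 7.4, NaCl, KCl, MgCl2, EGTA, NP-40, CHAPS, sucrose, DTT, PMSF) with Ac-DEVD-AMC substrate added; incubated 37 °C, fluorescence read after 4 h at 346/442 nm; activity expressed relative to untreated cells.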

Compound	Activity	fold change (FC)
CC(C)[C@H](NC(=O)c1cc(Cl)ccc1O)C(=O)Nc1ccc(C(F)(F)F)cc1	Active	–
O=C(N[C@H](Cc1ccccc1)C(=O)Nc1ccc(Cl)cc1)c1cc(Cl)ccc1O	–	>10

What follows are molecules tested on G-361 (assay: Upregulation of p27KIP1 protein expression in human G361 cells at 2 to 6 uM after 24 hrs by immunoblotting analysis). Settings: not given.
Type: functional, cell-based
Method in brief: as §1

Compound	Activity
O=C(N[C@H](Cc1ccccc1)C(=O)Nc1ccc(Cl)cc1)c1cc(Cl)ccc1O	inactive

The molecules below were run on G-361 (assay: Cell cycle arrest in human G361 cells assessed as increase in sub-G1 phase population at 1 to 4 uM after 24 hrs by propidium iodide staining-based flow cytometric analysis in presence of BrdU). Settings: not given.
Type: functional
Method in brief: (§2)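 Asynchronously growing cells treated 24 h; cultures pulse-labelled with 10 µM BrdU for 30 min at 37 °C before harvest, washed in PBS, fixed in 70% ethanol, denatured in 2 M HCl, neutralized, stained with fluorescein anti-BrdU antibody then propidium iodide; flow cytometry with 488 nm laser; sub-G1 and BrdU-positive S-phase fractions scored.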

Compound	Activity
O=C(N[C@H](Cc1ccccc1)C(=O)Nc1ccc(Cl)cc1)c1cc(Cl)ccc1O	Active

What follows are molecules tested on HOS (assay: Cytotoxicity against human HOS cells after 72 hrs by calcein-AM assay). Settings: not given.
Type: functional, cell-based

Compound	IC50 [µM]
CC(C)[C@H](NC(=O)c1cc(Cl)ccc1O)C(=O)Nc1ccc(C(F)(F)F)cc1	7
O=C(N[C@H](Cc1ccccc1)C(=O)Nc1ccc(Cl)cc1)c1cc(Cl)ccc1O	2.5

These molecules were tested on G-361 (assay: Cell cycle arrest in human G361 cells assessed as decrease in S phase population at 0.25 to 4 uM after 24 hrs by propidium iodide staining-based flow cytometric analysis in presence of BrdU). Settings: not given.
Type: functional
Method in brief: as §2

Compound	Activity
O=C(N[C@H](Cc1ccccc1)C(=O)Nc1ccc(Cl)cc1)c1cc(Cl)ccc1O	Active

Each molecule was assayed on G-361 (assay: Downregulation of CDK4 protein expression in human G361 cells at 0.22 to 6 uM after 24 hrs by immunoblotting analysis). Settings: not given.
Type: functional, cell-based
Method in brief: as §1

Compound	Activity
O=C(N[C@H](Cc1ccccc1)C(=O)Nc1ccc(Cl)cc1)c1cc(Cl)ccc1O	Active

These molecules were tested on K562 (assay: Cytotoxicity against human K562 cells after 72 hrs by calcein-AM assay). Settings: K562, 72 h.
Type: functional, cell-based

Compound	IC50 [µM]
O=C(CNC(=O)c1cc(Cl)ccc1O)Nc1cccc(Cl)c1	> 10
C[C@H](NC(=O)c1cc(Cl)ccc1O)C(=O)Nc1ccc(C(F)(F)F)cc1	> 12.5
CC(C)[C@H](NC(=O)c1cc(Cl)ccc1O)C(=O)Nc1ccc(C(F)(F)F)cc1	4.5
C[C@H](NC(=O)c1cc(Cl)ccc1O)C(=O)Nc1cccc(Cl)c1	> 10
O=C(N[C@H](Cc1ccccc1)C(=O)Nc1ccc(Cl)cc1)c1cc(Cl)ccc1O	2.5
CC(C)[C@H](NC(=O)c1ccc(Cl)cc1O)C(=O)Nc1ccc(Cl)cc1	> 10
CC(C)[C@H](NC(=O)c1cc(Cl)ccc1O)C(=O)Nc1ccccc1	> 10
Cc1ccc(NC(=O)c2ccc(CN3CCN(C)CC3)cc2)cc1Nc1nccc(-c2cccnc2)n1 [IMATINIB]	0.5

What follows are molecules tested on G-361 (assay: Cytotoxicity against human G361 cells after 72 hrs by calcein-AM assay). Settings: G-361, 72 h.
Type: functional, cell-based

Compound	IC50 [µM]
CC(C)[C@H](NC(=O)c1cc(Cl)ccc1O)C(=O)Nc1ccc(C(F)(F)F)cc1	6.6
O=C(N[C@H](Cc1ccccc1)C(=O)Nc1ccc(Cl)cc1)c1cc(Cl)ccc1O	1.3

These molecules were tested on G-361 (assay: Induction of apoptosis in human G361 cells assessed as decrease in caspase-7 zymogene at 0.2 to 6 uM after 24 hrs by immunoblotting analysis). Settings: not given.
Type: functional, cell-based
Method in brief: as §1

Compound	Activity
O=C(N[C@H](Cc1ccccc1)C(=O)Nc1ccc(Cl)cc1)c1cc(Cl)ccc1O	Active

What follows are molecules tested on HeLa (assay: Cytotoxicity against human HeLa cells after 72 hrs by calcein-AM assay). Settings: not given.
Type: functional, cell-based

Compound	IC50 [µM]
CC(C)[C@H](NC(=O)c1cc(Cl)ccc1O)C(=O)Nc1ccc(C(F)(F)F)cc1	5.4
O=C(N[C@H](Cc1ccccc1)C(=O)Nc1ccc(Cl)cc1)c1cc(Cl)ccc1O	1.1

These molecules were tested on G-361 (assay: Induction of apoptosis in human G361 cells assessed as decrease in caspase-3 zymogene at 0.2 to 6 uM after 24 hrs by immunoblotting analysis). Settings: not given.
Type: functional, cell-based
Method in brief: as §1

Compound	Activity
O=C(N[C@H](Cc1ccccc1)C(=O)Nc1ccc(Cl)cc1)c1cc(Cl)ccc1O	Active

Each molecule was assayed on G-361 (assay: Downregulation of cyclin A protein expression in human G361 cells at 0.22 to 6 uM after 24 hrs by immunoblotting analysis). Settings: not given.
Type: functional, cell-based
Method in brief: as §1

Compound	Activity
O=C(N[C@H](Cc1ccccc1)C(=O)Nc1ccc(Cl)cc1)c1cc(Cl)ccc1O	Active

These molecules were tested on G-361 (assay: Induction of autophagy in human G361 cells assessed as fragmentation of LC3 at 0.2 to 6 uM after 24 hrs by immunoblotting analysis). Settings: not given.
Type: functional, cell-based
Method in brief: as §1

Compound	Activity
O=C(N[C@H](Cc1ccccc1)C(=O)Nc1ccc(Cl)cc1)c1cc(Cl)ccc1O	Active

The molecules below were run on G-361 (assay: Effect on cyclin E protein expression in human G361 cells at 0.22 to 6 uM after 24 hrs by immunoblotting analysis). Settings: not given.
Type: functional, cell-based
Method in brief: as §1

Compound	Activity
O=C(N[C@H](Cc1ccccc1)C(=O)Nc1ccc(Cl)cc1)c1cc(Cl)ccc1O	Active

What follows are molecules tested on G-361 (assay: Induction of apoptosis in human G361 cells). Settings: not given.
Type: functional, cell-based

Compound	Activity
O=C(N[C@H](Cc1ccccc1)C(=O)Nc1ccc(Cl)cc1)c1cc(Cl)ccc1O	Dose-dependent effect

The molecules below were run on G-361 (assay: Downregulation of MDM2 protein expression in human G361 cells at 0.2 to 6 uM after 24 hrs by immunoblotting analysis). Settings: not given.
Type: functional, cell-based
Method in brief: as §1

Compound	Activity
O=C(N[C@H](Cc1ccccc1)C(=O)Nc1ccc(Cl)cc1)c1cc(Cl)ccc1O	Active

These molecules were tested on G-361 (assay: Induction of apoptosis in human G361 cells assessed as increase in p53 protein level at 0.2 to 6 uM after 24 hrs by immunoblotting analysis). Settings: not given.
Type: functional, cell-based
Method in brief: as §1

Compound	Activity
O=C(N[C@H](Cc1ccccc1)C(=O)Nc1ccc(Cl)cc1)c1cc(Cl)ccc1O	inactive

Each molecule was assayed against RAC-alpha serine/threonine-protein kinase (Homo sapiens) (UniProt P31749) (assay: Inhibition of AKT phosphorylation at Ser473 in human G361 cells at 0.22 to 6 uM after 24 hrs by immunoblotting analysis). Settings: G-361.
Chain of RAC-alpha serine/threonine-protein kinase (Homo sapiens) (P31749 whole entry): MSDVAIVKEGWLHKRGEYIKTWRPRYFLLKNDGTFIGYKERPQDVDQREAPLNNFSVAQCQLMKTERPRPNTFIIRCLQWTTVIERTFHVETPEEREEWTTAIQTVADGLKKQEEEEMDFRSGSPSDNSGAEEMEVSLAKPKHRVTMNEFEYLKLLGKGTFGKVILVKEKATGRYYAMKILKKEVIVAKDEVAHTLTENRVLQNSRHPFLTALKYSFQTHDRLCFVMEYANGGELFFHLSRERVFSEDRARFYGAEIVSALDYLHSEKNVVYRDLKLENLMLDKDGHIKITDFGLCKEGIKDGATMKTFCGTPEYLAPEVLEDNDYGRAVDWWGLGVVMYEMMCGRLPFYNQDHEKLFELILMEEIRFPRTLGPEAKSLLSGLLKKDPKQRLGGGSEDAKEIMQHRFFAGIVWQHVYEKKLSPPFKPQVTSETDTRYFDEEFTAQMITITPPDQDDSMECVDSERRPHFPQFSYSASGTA
Type: cell-based
Method in brief: as §1

Compound	inhibition
O=C(N[C@H](Cc1ccccc1)C(=O)Nc1ccc(Cl)cc1)c1cc(Cl)ccc1O	Active

Each molecule was assayed on G-361 (assay: Induction of apoptosis in human G361 cells assessed as increase in BCL-2 protein expression at 0.2 to 6 uM after 24 hrs by immunoblotting analysis). Settings: not given.
Type: functional, cell-based
Method in brief: as §1

Compound	Activity
O=C(N[C@H](Cc1ccccc1)C(=O)Nc1ccc(Cl)cc1)c1cc(Cl)ccc1O	Active

What follows are molecules tested on G-361 (assay: Downregulation of p53 protein expression in human G361 cells at 0.2 to 6 uM after 24 hrs by immunoblotting analysis). Settings: not given.
Type: functional, cell-based
Method in brief: as §1

Compound	Activity
O=C(N[C@H](Cc1ccccc1)C(=O)Nc1ccc(Cl)cc1)c1cc(Cl)ccc1O	Active

What follows are molecules tested against Mitogen-activated protein kinase; ERK1/ERK2 (Homo sapiens) (UniProt P27361+P28482) (assay: Inhibition of ERK1/2 phosphorylation at Thr202/Tyr204 in human G361 cells at 0.22 to 6 uM after 24 hrs by immunoblotting analysis). Settings: G-361.
Chain of Mitogen-activated protein kinase; ERK1/ERK2 (Homo sapiens) (P27361 whole entry, looked up): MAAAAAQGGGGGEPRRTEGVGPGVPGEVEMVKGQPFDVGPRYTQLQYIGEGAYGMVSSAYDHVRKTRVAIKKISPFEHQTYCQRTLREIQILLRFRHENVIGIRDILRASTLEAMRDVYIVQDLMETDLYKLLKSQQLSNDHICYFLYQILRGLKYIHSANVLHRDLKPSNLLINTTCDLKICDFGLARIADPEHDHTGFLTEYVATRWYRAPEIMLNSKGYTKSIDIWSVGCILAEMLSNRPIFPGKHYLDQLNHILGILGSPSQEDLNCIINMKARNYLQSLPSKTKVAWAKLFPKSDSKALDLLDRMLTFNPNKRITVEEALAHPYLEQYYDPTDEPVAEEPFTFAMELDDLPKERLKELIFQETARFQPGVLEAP
Chain of Mitogen-activated protein kinase; ERK1/ERK2 (Homo sapiens) (P28482 whole entry, looked up): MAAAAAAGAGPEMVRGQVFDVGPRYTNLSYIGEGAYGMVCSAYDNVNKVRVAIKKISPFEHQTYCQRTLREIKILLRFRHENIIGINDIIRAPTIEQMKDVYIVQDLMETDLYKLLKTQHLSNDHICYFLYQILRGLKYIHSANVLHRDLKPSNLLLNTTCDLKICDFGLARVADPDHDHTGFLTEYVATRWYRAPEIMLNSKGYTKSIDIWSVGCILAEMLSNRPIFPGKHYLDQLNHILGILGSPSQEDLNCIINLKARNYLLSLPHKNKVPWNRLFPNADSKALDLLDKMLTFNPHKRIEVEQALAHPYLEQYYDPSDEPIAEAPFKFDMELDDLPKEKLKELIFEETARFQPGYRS
Type: cell-based
Method in brief: as §1

Compound	inhibition
O=C(N[C@H](Cc1ccccc1)C(=O)Nc1ccc(Cl)cc1)c1cc(Cl)ccc1O	Active

The molecules below were run on HCT-116 (assay: Cytotoxicity against human HCT116 cells after 72 hrs by calcein-AM assay). Settings: HCT-116, 72 h.
Type: functional, cell-based

Compound	IC50 [µM]
CC(C)[C@H](NC(=O)c1cc(Cl)ccc1O)C(=O)Nc1ccc(C(F)(F)F)cc1	5.9
O=C(N[C@H](Cc1ccccc1)C(=O)Nc1ccc(Cl)cc1)c1cc(Cl)ccc1O	1.7

Each molecule was assayed on G-361 (assay: Effect on CDK1 protein expression in human G361 cells at 0.22 to 6 uM after 24 hrs by immunoblotting analysis). Settings: not given.
Type: functional, cell-based
Method in brief: as §1

Compound	Activity
O=C(N[C@H](Cc1ccccc1)C(=O)Nc1ccc(Cl)cc1)c1cc(Cl)ccc1O	Active

These molecules were tested on G-361 (assay: Upregulation of p27KIP1 protein expression in human G361 cells at 670 nM after 24 hrs by immunoblotting analysis). Settings: not given.
Type: functional, cell-based
Method in brief: as §1

Compound	Activity
O=C(N[C@H](Cc1ccccc1)C(=O)Nc1ccc(Cl)cc1)c1cc(Cl)ccc1O	Active

These molecules were tested on G-361 (assay: Induction of apoptosis in human G361 cells assessed as caspase-9 cleavage at 0.2 to 6 uM after 24 hrs by immunoblotting analysis). Settings: not given.
Type: functional, cell-based
Method in brief: as §1

Compound	Activity
O=C(N[C@H](Cc1ccccc1)C(=O)Nc1ccc(Cl)cc1)c1cc(Cl)ccc1O	Active

Source: ChEMBL document CHEMBL2424632, “Substituted 2-hydroxy-N-(arylalkyl)benzamides induce apoptosis in cancer cell lines” (Eur J Med Chem, 2013)
